Laboratory results from ChEMBL document CHEMBL4346709, “Design and Optimization Leading to an Orally Active TTK Protein Kinase Inhibitor with Robust Single Agent Efficacy” (J Med Chem, 2019).

Columns and labels:
LRRK2 = LRRK2 (Homo sapiens, UniProt Q5S007); test: Inhibition of recombinant human GST-tagged LRRK2 catalytic domain (970 to 2527 residues) expressed in baculovirus expression system at 3 uM using LRRKtide as substrate measured after 1 hr by Alexa fluor-647 ADP tracer-based ADAPTA assay relative to control; conditions: probe LRRKtide
Chain of LRRK2 (Q5S007 whole entry, the tested form may be a part): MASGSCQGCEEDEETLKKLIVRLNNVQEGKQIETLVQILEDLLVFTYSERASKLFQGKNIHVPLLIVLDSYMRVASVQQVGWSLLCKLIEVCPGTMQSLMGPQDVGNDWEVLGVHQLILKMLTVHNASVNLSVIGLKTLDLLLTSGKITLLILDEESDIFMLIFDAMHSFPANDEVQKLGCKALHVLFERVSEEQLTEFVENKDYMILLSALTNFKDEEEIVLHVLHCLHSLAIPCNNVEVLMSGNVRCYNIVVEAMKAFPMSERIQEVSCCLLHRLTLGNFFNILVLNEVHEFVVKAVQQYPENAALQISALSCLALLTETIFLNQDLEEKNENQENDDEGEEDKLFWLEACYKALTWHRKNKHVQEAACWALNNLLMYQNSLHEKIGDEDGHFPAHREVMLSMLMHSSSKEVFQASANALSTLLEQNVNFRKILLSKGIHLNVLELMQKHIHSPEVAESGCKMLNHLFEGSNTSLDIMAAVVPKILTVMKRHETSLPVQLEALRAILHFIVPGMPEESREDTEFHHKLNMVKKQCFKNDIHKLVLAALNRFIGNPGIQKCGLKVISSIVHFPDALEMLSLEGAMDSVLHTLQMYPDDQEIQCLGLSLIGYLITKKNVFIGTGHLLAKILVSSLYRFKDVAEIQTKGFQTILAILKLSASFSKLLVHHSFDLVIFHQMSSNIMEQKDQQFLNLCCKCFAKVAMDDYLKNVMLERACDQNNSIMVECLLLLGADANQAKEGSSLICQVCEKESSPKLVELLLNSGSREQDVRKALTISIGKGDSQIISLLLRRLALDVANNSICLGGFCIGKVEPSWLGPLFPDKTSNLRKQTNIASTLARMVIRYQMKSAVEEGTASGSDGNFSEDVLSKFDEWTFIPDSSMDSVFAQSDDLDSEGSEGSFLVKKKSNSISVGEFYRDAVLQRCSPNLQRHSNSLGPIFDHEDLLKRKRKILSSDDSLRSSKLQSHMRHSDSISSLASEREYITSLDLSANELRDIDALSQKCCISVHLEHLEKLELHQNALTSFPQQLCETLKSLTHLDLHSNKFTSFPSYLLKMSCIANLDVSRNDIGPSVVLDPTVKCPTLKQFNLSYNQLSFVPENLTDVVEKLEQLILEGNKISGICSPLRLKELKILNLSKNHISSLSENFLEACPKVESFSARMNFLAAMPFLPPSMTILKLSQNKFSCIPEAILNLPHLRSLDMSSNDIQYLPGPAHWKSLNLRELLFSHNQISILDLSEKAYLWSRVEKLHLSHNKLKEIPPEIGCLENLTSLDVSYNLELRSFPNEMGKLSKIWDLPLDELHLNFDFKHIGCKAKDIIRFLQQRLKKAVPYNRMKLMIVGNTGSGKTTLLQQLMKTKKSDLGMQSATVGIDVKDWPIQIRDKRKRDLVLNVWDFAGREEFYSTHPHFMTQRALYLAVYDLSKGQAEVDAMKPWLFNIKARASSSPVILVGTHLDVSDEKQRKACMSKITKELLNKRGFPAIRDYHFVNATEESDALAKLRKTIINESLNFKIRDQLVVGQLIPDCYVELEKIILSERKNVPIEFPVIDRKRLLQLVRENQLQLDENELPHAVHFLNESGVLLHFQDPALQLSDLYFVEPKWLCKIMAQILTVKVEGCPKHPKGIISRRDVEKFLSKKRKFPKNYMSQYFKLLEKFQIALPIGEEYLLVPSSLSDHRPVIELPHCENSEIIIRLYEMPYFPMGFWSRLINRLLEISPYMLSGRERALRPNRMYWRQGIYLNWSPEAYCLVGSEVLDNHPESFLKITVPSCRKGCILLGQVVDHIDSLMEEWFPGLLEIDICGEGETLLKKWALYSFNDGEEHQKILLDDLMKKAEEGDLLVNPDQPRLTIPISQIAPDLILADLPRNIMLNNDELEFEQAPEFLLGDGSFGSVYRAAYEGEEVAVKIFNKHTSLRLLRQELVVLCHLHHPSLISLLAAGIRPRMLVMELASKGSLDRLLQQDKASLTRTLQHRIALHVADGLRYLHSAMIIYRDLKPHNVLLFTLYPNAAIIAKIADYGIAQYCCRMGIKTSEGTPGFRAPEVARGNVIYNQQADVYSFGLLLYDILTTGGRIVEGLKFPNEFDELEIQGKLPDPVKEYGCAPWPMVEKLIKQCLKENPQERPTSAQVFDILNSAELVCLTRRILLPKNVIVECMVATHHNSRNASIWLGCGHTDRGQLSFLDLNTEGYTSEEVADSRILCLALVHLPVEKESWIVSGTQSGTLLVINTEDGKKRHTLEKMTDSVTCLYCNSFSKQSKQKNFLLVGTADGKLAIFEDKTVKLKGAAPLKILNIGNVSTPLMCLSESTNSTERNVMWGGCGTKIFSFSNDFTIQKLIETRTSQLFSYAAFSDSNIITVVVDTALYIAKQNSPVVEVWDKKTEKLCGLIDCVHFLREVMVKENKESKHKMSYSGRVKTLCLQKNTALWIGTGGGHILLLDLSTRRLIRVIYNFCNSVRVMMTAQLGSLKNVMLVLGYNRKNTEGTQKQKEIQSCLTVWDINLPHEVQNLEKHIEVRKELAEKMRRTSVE
Procedure, shortened: (§1)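 Kinase selectivity panel: single-point assessment at 3 µM, n=1.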

[1] = biological target: Leukocyte tyrosine kinase receptor (Homo sapiens, UniProt P29376); test: Inhibition of recombinant human GST-tagged LTK cytoplasmic domain (450 to 864 residues) expressed in baculovirus expression system at 3 uM by Z'-LYTE assay relative to control; procedure, shortened: as §1
Chain of Leukocyte tyrosine kinase receptor (P29376 whole entry, the tested form may be a part): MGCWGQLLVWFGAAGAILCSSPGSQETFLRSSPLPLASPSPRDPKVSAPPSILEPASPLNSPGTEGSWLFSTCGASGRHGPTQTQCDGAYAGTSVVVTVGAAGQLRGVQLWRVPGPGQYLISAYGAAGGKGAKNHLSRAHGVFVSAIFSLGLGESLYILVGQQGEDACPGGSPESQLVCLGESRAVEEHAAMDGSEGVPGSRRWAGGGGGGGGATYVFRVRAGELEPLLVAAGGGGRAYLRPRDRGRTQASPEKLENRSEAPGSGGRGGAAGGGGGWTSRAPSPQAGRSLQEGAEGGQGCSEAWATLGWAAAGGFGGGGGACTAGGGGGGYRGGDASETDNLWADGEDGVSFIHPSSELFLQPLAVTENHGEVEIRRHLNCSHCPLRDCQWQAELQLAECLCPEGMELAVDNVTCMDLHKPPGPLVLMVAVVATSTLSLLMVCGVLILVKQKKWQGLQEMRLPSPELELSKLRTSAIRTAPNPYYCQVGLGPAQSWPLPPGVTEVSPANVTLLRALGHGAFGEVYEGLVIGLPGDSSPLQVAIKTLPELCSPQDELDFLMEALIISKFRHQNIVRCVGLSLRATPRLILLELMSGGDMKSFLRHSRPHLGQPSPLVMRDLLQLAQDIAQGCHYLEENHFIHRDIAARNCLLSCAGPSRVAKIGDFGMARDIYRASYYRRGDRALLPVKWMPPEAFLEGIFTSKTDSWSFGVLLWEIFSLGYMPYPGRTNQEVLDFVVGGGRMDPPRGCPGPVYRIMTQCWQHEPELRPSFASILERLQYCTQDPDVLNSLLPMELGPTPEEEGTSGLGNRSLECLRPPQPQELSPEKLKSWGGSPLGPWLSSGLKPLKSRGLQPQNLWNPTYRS

[2] = Metabolic stability in human liver S9 fraction assessed as parent compound remaining after 60 mins; assay type: ADME, subcellular; conditions: read-out: Stability
[3] = Cmax in rat at 10 mg/kg, po; assay type: ADME, organism-based; set-up: dose 10 mg/kg, route oral; conditions: in vivo
Procedure, shortened: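 Rat oral PK at 10 mg/kg. Compound is given as a solution in CMCT (0.5% CMC/0.25% tween-80) or formulated in 5% TPGS, 10% captisol, 50 mM citrate buffer. Cmax and AUC are recorded.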

CAL-51 = test: Antitumor activity against human CAL51 cells xenografted in CB17 SCID mouse assessed as tumor growth inhibition at 30 mg/kg, po administered every seven days for 16 days and measured twice per week up to 31 days by caliper method relative to control; assay type: functional; conditions: CAL-51, po, read-out: TGI
Procedure, shortened: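 Female CB17 SCID mice, 6-8 weeks old, inoculated subcutaneously with 2×10^6 CAL-51 cells. Oral dosing once weekly (QW) at 30-120 mg/kg, or 30 mg/kg BID QW, for 16 days, against vehicle control. Tumour long and short axes measured twice weekly by digital caliper; volume = width² × length/2. Values are TGI; data are mean ± SEM.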

With `C[C@@H](Oc1cc(C(=O)N(C)C)ccc1Nc1nc(O[C@H]2CC[C@@](C)(O)CC2)c2c(Cl)c[nH]c2n1)C(F)(F)F` as the molecule, how does the inhibition at 1 h, 3 µM (LRRK2) read?
The inhibition at 1 h, 3 µM was over 80%.

What about the inhibition [1] of the same molecule?
The inhibition was over 80%.

And the remaining at 1 h [2]?
Its remaining at 1 h is 65%.

And the Cmax [3]?
The Cmax was 4.35 µM.

What about the inhibition in vivo at 30 mg/kg (CAL-51) of the same molecule?
Its inhibition in vivo at 30 mg/kg is 59%.
